{"source": "ChEMBL document CHEMBL5674889", "about": "“Enhanced JunD/RSK3 signalling due to loss of BRD4/FOXD3/miR-548d-3p axis determines BET inhibition resistance” (2020)", "key": {"BT-549 [1]": {"system": "BT-549", "experiment": "Antiproliferative activity in human BT-549 cells assessed as cell growth in the presence of miR-548d-3p at 1 uM by CCK-8 assay", "assay_type": "functional, cell-based", "summary_of_the_method": "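BLBC cells transfected with miR-548d-3p mimic or inhibitor, with or without JQ1; growth read by CCK-8 assay relative to DMSO-treated control, seeded at 3000/well. Triplicates, mean ± SD, one-way ANOVA.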"}, "BT-549 [2]": {"system": "BT-549", "experiment": "Effect on human BRD4-knockdown BT-549 cells assessed as miR-548d-3p expression at 1 uM by real-time PCR analysis", "assay_type": "functional, cell-based"}, "MDA-MB-231 [3]": {"system": "MDA-MB-231", "experiment": "Induction of apoptosis in human RPS6KA2-knockdown MDA-MB-231 cells at 1 uM by FACS assay", "assay_type": "functional, cell-based", "summary_of_the_method": "(§1)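 Stable clones (vector, RSK3-overexpressing or RPS6KA2-knockdown) treated ± JQ1 1 μM. Cells washed twice in PBS, resuspended at 1 × 10^6 cells/ml in binding buffer, stained with Annexin V-FITC and propidium iodide for 10 min at room temperature in the dark, then read by flow cytometry. Three independent experiments; one-way ANOVA.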"}, "BT-549 [4]": {"system": "BT-549", "experiment": "Antiproliferative activity in human FOXD3-knockdown BT-549 cells co-silenced with shRNA of JUND assessed as cell growth at 1 uM by CCK-8 assay", "assay_type": "functional, cell-based"}, "MDA-MB-231 [5]": {"system": "MDA-MB-231", "experiment": "Antiproliferative activity in human MDA-MB-231 cells assessed as cell growth in the presence of AZ5104 at 1 uM by CellTiter-Glo luminescent cell viability assay", "assay_type": "functional, cell-based", "summary_of_the_method": "(§2)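 BLBC cells seeded at 3000/well, adhered overnight, then exposed to JQ1 (1 μM) with or without an EGFR inhibitor (1 μM) for 48 h; control and RPS6KA2-shRNA clones tested. Viability by CellTiter-Glo luminescence, background-subtracted and normalized to DMSO-treated control; triplicates, mean ± SD, one-way ANOVA against JQ1 alone.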"}, "MDA-MB-231 [6]": {"system": "MDA-MB-231", "experiment": "Effect on human MDA-MB-231 cells assessed as JunD protein expression in the presence of miR-548d-3p at 1 uM by Western blot analysis", "assay_type": "functional, cell-based"}, "MDA-MB-231 [7]": {"system": "MDA-MB-231", "experiment": "Effect on human MDA-MB-231 cells assessed as RSK3 protein expression at 1 uM for 24 hrs by Western blot analysis", "assay_type": "functional, cell-based", "summary_of_the_method": "(§3)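 Western blot for RSK3 in MDA-MB-231 and BT549 cells treated with DMSO or 1 μM for 0, 12 and 24 h. Antibody used at 1:1000.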"}, "BT-549 [8]": {"system": "BT-549", "experiment": "Antiproliferative activity in human FOXD3-knockdown BT-549 cells assessed as cell growth at 1 uM by CCK-8 assay", "assay_type": "functional, cell-based"}, "BT-549 [9]": {"system": "BT-549", "experiment": "Antiproliferative activity in human RPS6KA2 expressed in JUND knock-down BT-549 cells assessed as inhibition of cell growth at 1 uM by CCK-8 assay", "assay_type": "functional, cell-based"}, "BT-549 [10]": {"system": "BT-549", "experiment": "Induction of apoptosis in human BT-549 cells at 1 uM by FACS assay", "assay_type": "functional, cell-based", "summary_of_the_method": "as §1"}, "MDA-MB-231 [11]": {"system": "MDA-MB-231", "experiment": "Induction of apoptosis in human MDA-MB-231 cells at 1 uM by FACS assay", "assay_type": "functional, cell-based", "summary_of_the_method": "as §1"}, "MDA-MB-231 [12]": {"system": "MDA-MB-231", "experiment": "Induction of apoptosis in human MDA-MB-231 cells expressing vector control assessed as necrotic cells at 1 uM by Annexin V-FITC flow cytometric analysis (reference value: 1.67%)", "assay_type": "functional", "summary_of_the_method": "as §1"}, "BT-549 [13]": {"system": "BT-549", "experiment": "Antiproliferative activity in human BT-549 cells assessed as cell growth in the presence of erlotinib at 1 uM by CellTiter-Glo luminescent cell viability assay", "assay_type": "functional, cell-based", "summary_of_the_method": "as §2"}, "MDA-MB-231 [14]": {"system": "MDA-MB-231", "experiment": "Antiproliferative activity in human MDA-MB-231 cells assessed as cell growth in the presence of lapatinib at 1 uM by CellTiter-Glo luminescent cell viability assay", "assay_type": "functional, cell-based", "summary_of_the_method": "as §2"}, "BT-549 [15]": {"system": "BT-549", "experiment": "Effect on human BT-549 cells assessed as RSK3 protein expression at 1 uM for 24 hrs by Western blot analysis", "assay_type": "functional, cell-based", "summary_of_the_method": "as §3"}, "MDA-MB-231 [16]": {"system": "MDA-MB-231", "experiment": "Induction of apoptosis in human MDA-MB-231 cells in the presence of osimertinib at 1 uM by flow cytometry analysis", "assay_type": "functional, cell-based", "summary_of_the_method": "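Cells given JQ1 and/or osimertinib, then stained with Annexin V-FITC plus propidium iodide (10 min, room temperature, dark; 1 × 10^6 cells/ml in binding buffer after two PBS washes) and analysed by flow cytometry; one-way ANOVA.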"}, "BT-549 [17]": {"system": "BT-549", "experiment": "Antiproliferative activity in human BT-549 cells assessed as cell growth in the presence of AZ5104 at 1 uM by CellTiter-Glo luminescent cell viability assay", "assay_type": "functional, cell-based", "summary_of_the_method": "as §2"}, "MDA-MB-231 [18]": {"system": "MDA-MB-231", "experiment": "Antiproliferative activity in human MDA-MB-231 cells assessed as inhibited cell growth at 1 uM by CCK-8 assay", "assay_type": "functional, cell-based"}}, "note": "Calls of active or inactive are those of the source. The rule behind the calls is not given here."}
{"smiles": "Cc1sc2c(c1C)C(c1ccc(Cl)cc1)=N[C@@H](CC(=O)OC(C)(C)C)c1nnc(C)n1-2", "values": [{"measurement": "Activity", "setting": "BT-549 [1]", "value": "Active"}, {"measurement": "Activity", "setting": "BT-549 [2]", "value": "Active"}, {"measurement": "Activity", "setting": "MDA-MB-231 [3]", "value": "Active"}, {"measurement": "Activity", "setting": "BT-549 [4]", "value": "Active"}, {"measurement": "Activity", "setting": "MDA-MB-231 [5]", "value": "Active"}, {"measurement": "Activity", "setting": "MDA-MB-231 [6]", "value": "Active"}, {"measurement": "Activity", "setting": "MDA-MB-231 [7]", "value": "Active"}, {"measurement": "Activity", "setting": "BT-549 [8]", "value": "Active"}, {"measurement": "Activity", "setting": "BT-549 [9]", "value": "Active"}, {"measurement": "Activity", "setting": "BT-549 [10]", "value": "Active"}, {"measurement": "Activity", "setting": "MDA-MB-231 [11]", "value": "Active"}, {"measurement": "Activity", "setting": "MDA-MB-231 [12]", "value": 1.54, "unit": "%"}, {"measurement": "Activity", "setting": "BT-549 [13]", "value": "Active"}, {"measurement": "Activity", "setting": "MDA-MB-231 [14]", "value": "Active"}, {"measurement": "Activity", "setting": "BT-549 [15]", "value": "Active"}, {"measurement": "Activity", "setting": "MDA-MB-231 [16]", "value": "Active"}, {"measurement": "Activity", "setting": "BT-549 [17]", "value": "Active"}, {"measurement": "Activity", "setting": "MDA-MB-231 [18]", "value": "Active"}]}
